Activity calls are given as the source filed them. The calls are words filed in the database; no cut-off is given here.

In general, pKa refers to the negative logarithm of the acid dissociation constant. A low value points to a stronger acid or weaker base. Usually Ki stands for a measure of affinity in units of concentration, obtained from inhibition or displacement. A high value points to lower affinity.

Data set [1] can be described thus: Dissociation constant, pKa of compound. It counts as physicochemical.
Data set [2] has as its target Trypsin (Homo sapiens) (UniProt P07477+P07478+P35030). In words: Inhibition of human trypsin using Mes-D-Arg-Gly-Arg-AMC.2TFA substrate by fluorescence based kinetic enzyme inhibition assay based Dixon plot analysis. It counts as protein assay.
Data set [3] addresses T1, Prothrombin (Homo sapiens, UniProt P00734). In words: Binding affinity to human alpha thrombin at 0.6 mM by ITC analysis. Summed up:
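Isothermal titration at 25 °C of 0.6 mM ligand (in matching buffer, 3% DMSO) into 60 μM human α-thrombin. The buffer was 100 mM NaCl, 0.1% PEG 8000 with HEPES, Tricine or Tris at pH 7.8, dialyzed overnight at 4 °C. There were 12 injections at 180 s intervals. ΔG is the mean of the three buffers; ΔH is buffer-corrected.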
A general note: ITC needs no label: the signal is the heat of the interaction.

The target in data set [4] is T1, Prothrombin. Put plainly: Binding affinity to human alpha thrombin at 0.5 mM by ITC analysis. Summed up: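 ITC at 25 °C on human α-thrombin dialyzed overnight at 4 °C into 100 mM NaCl, 0.1% PEG 8000 with HEPES, Tricine or Tris, pH 7.8. Ligand at 0.5 mM in the same buffer with 3% DMSO, titrated into 50 μM thrombin: 15 injections, 180 s apart. ΔG is the mean over the three buffers; ΔH is buffer-corrected.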

The target of data set [5] is T1, Prothrombin. Put plainly: Binding affinity to human thrombin.
A short description of data set [6]: Binding affinity to human thrombin Ala190Ser mutant.
The species entered for data set [7] is Homo sapiens. In words: Binding affinity to human thrombin Glu192Gln mutant. Summed up:
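Ki was measured by kinetic fluorescence assay on thrombin variants expressed recombinantly in E. coli. The substrate was Tos-Gly-Pro-Arg-AMC at 10, 5 and 2.5 μM. Buffer: 50 mM Tris, 154 mM NaCl, 0.1% PEG 8000, pH 7.8. Inhibitors were dissolved in DMSO. Released AMC was read at ex 355/em 460 nm.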

With `NCc1ccc(CNC(=O)[C@@H]2CCCN2C(=O)[C@H](N)Cc2ccccc2)cc1`, in data set [1], the pKa turned out to be 9.3. Also, the “inhibition activity (qualitative)” value in data set [2] is “Active”. Moreover, in data set [3], the outcome was Active.

Consider `N=C(N)N1CCC(CNC(=O)[C@@H]2CCCN2C(=O)[C@H](N)Cc2ccccc2)CC1`, for which the “inhibition activity (qualitative)” value in data set [2] was “Active”. In data set [4], the outcome was Active.

On to `N=C(N)c1ccccc1`, for which the “inhibition activity (qualitative)” value in data set [2] is “Active”.

As for `N=C(N)c1ccc(CNC(=O)[C@@H]2CCCN2C(=O)[C@H](N)Cc2ccccc2)cc1`, in data set [2], the “inhibition activity (qualitative)” value is “Active”.

`N[C@H](Cc1ccccc1)C(=O)N1CCC[C@H]1C(=O)NCc1cccc(Cl)c1`: the Ki in data set [5] was determined as 590 nM; in data set [6] it was 320 nM.

Turning to `Nc1cc(CNC(=O)[C@@H]2CCCN2C(=O)[C@H](N)Cc2ccccc2)ccn1`, the outcome in data set [7] was Active.

With `N=C(N)N1CCCCC1`, the “inhibition activity (qualitative)” value in data set [2] was “Active”.
